“And” between values parts separate entries of the source, which are not always exact repeats. Equal values may be shown once. “Also recorded” adds a separate entry of the source.
How the values were obtained:
[1] = Absorption spectra in CH3OH; assay type: physicochemical
[2] = Steady-state fluorescence in CH3OH; assay type: physicochemical; conditions: excitation at 532 nm; for Quantum yield for fluorescence ΦFL: 3 as standard, ±SD
In short: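 Steady-state emission spectra recorded in CH3OH on a spectrofluorometer with 532 nm excitation. Quantum yield determined relative to a reference rhodamine dye in CH3OH (ΦFL = 0.93).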

[3] = Singlet oxygen yield from 1O2 luminescence at 1270 nm; assay type: physicochemical; conditions: air-saturated CH3OH; ±SD
In short: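 Air-saturated CH3OH solutions in quartz cuvettes. Excitation by 532 nm second harmonic of a nanosecond-pulsed Nd:YAG laser (20 Hz) for time-resolved 1O2 luminescence decay at 1270 nm. Emission collected at 90° through a 950 nm long-pass filter onto an NIR-detector spectrometer. Steady-state NIR emission spectra used a 532 nm diode-pumped solid-state laser.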

[4] = system: Colo-26 cells; test: Uptake in Colo-26 cells with and without verapamil by flow cytometry; assay type: cell-based, murine; conditions: for Uptake relative to the corresponding thioamide derivative: Colo-26 cells, Figure 2; for Increase in uptake in the presence of VER: 0.5 μM dye, 1 h, with vs without 100 μM verapamil, mean fluorescence
In short: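 Colo-26 cells exposed 1 h to 0.5 μM dye with or without 100 μM verapamil, then analysed by flow cytometry with 561 nm excitation and 710 nm emission. Mean cellular fluorescence compared between conditions; error bars SD.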

[5] = system: Colo-26 cells; test: Phototoxicity toward Colo-26 cells with tunable dye laser; assay type: cell-based, murine; conditions: for Phototoxicity (in words): 0.15 μM, 5.0 J cm^–2 of laser light; for LD50/EC50 (laser, 1.0 J cm^–2): dark LD50 over EC50 with 1.0 J cm^–2 of laser light
[6] = system: Colo-26 cells; test: Combination PDT and doxorubicin in Colo-26 cells; assay type: cell-based, murine; conditions: for Synergy with Dox upon irradiation (in words): 0.15 μM dye, various Dox concentrations, 1.0 J cm^–2 laser light; for Phototoxicity (in words) in the absence of Dox: 0.15 μM, 1.0 J cm^–2 of 613 nm (15b, 17b) or 611 nm (16b, 18b) laser light, relative to dark controls; for Surviving fraction of the combination vs single treatments (in words) / Surviving fraction: 0.15 μM photosensitizer, 1.0 J cm^–2 of 611 nm light; for Surviving fraction of the combination vs single treatments (in words): 0.5 μM Dox; for Surviving fraction: 1.0 μM Dox; for Dox-only concentration giving the same surviving fraction as the combination: combination: 0.15 μM photosensitizer, 0.05 μM Dox, 1.0 J cm^–2 of light
In short: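 Colo-26 cells were seeded at 10 000/well and grown 24 h in RPMI 1640 with 10% FBS. Dye at 0.15 μM (ethanol stock) plus Dox at 0.005–5.0 μM were added together as 10× medium solutions, alongside single-agent wells. After 1 h dark, wells were kept dark or laser-irradiated at λmax (±2 nm), 3.2 mW cm–2, to 1 J cm–2. Fresh medium, 48 h at 37 °C, 5% CO2. SRB assay read at 570 nm; six replicates, ±SD, pairwise […].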

[7] = Photostability under continuous illumination; assay type: physicochemical
In short: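 Dye in 10% CH3OH/pH 7.4 buffer under continuous tungsten-source illumination at 50 mW cm–2. Loss of dye chromophore was followed as a function of delivered fluence and treated as first-order, giving the fluence for half-loss.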

[8] = molecular target: P-gp (Homo sapiens, UniProt P08183); test: P-gp transport and cell association in MDCKII-MDR1 monolayers; assay type: in vitro ADME; conditions: dog, MDCK-MDR1
[9] = system: P-gp; test: as above; assay type: in vitro ADME; conditions: dog, MDCK-MDR1, with 24 (LSN 335984), 5 μM
[10] = system: mitochondria of Colo-26 cells; test: Colocalization by ImageStream flow cytometry; assay type: cell-based, murine; conditions: Colo-26 cells incubated with both agents; ±SD
In short: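 Colo-26 cells (5 × 10^5 in 0.5 mL medium) co-incubated 15 min with MitoTracker Green and MitoTracker Red. Cells were then centrifuged, and medium replaced with Hanks PBS. Resuspended cells kept on ice and imaged by ImageStream (480–560 and 642–745 nm channels; MTG excited at 488 nm). Per-cell similarity was a log-transformed Pearson correlation of spatially correlated pixel intensities over the whole cell, averaged over 1300 cells.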

[11] = in CH3OH; cited from earlier work
[12] = system: P-gp; conditions: 5 μM; cited from earlier work
[13] = system: isolated P-gp; conditions: ref 7−9; cited from earlier work
[14] = 350–800 nm light at 50 mW cm^–2, 10% CH3OH in pH 7.4 buffer

Sequence of P-gp (Homo sapiens, UniProt P08183) (P08183 whole entry): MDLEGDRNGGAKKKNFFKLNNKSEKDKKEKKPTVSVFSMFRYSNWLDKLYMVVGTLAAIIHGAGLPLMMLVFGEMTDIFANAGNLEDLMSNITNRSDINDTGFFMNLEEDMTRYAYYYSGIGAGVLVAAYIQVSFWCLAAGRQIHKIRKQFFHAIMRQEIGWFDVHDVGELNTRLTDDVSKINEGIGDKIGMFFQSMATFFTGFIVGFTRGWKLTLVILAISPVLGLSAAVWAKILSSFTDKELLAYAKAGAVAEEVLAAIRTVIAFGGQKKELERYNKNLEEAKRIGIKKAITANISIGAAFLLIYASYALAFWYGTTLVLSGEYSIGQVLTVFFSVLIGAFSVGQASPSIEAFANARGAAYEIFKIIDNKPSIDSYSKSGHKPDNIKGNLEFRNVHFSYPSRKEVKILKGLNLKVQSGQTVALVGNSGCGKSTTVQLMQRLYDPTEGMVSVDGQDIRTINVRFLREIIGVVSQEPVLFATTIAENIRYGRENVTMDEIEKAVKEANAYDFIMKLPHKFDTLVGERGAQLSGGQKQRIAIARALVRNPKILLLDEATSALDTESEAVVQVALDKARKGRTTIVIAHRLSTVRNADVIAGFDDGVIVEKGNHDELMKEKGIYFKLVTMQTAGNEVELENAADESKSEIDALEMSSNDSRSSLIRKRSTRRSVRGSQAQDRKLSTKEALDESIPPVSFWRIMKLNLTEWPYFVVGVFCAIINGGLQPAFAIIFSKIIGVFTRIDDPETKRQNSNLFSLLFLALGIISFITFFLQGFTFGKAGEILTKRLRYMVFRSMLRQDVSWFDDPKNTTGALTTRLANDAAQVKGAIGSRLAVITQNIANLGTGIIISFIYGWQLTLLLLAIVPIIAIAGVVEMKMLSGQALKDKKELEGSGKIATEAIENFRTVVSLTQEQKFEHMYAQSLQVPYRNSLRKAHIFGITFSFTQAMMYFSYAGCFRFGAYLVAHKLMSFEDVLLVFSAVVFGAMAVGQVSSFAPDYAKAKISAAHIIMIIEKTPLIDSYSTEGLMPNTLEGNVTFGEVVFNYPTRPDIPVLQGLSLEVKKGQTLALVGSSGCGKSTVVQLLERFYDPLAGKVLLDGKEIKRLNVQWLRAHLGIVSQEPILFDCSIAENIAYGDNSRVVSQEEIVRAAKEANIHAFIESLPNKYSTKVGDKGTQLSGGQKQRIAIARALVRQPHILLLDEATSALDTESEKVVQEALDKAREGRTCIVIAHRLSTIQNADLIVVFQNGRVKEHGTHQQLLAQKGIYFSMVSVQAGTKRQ

## CCN(CC)C(=O)c1ccc(-c2c3ccc(=[N+](C)C)cc-3[se]c3cc4c(cc23)C(C)(C)CCN4C)s1.[Cl-] [15b, 9-(5-(Diethylcarbamoyl)thiophen-2-yl) Selenorhodamine]
[1]
  Absorption maximum λmax: 609 nm
  Molar extinction coefficient ε: 7.18 × 10^4 M^–1 cm^–1
[2]
  Fluorescence emission maximum λFL: 636 nm
  Quantum yield for fluorescence ΦFL: 0.009 ± 0.001
[3]
  Quantum yield for the generation of singlet oxygen Φ(1O2): 0.50 ± 0.03
[4]
  Uptake relative to the corresponding thioamide derivative: 40–50%
[5]
  Phototoxicity (in words): some phototoxicity
  LD50/EC50 (laser, 1.0 J cm^–2): 22
[6]
  Synergy with Dox upon irradiation (in words): No synergy; also recorded: do not show significant synergistic effects
  Phototoxicity (in words) in the absence of Dox: no significant phototoxicity

## CCN(CC)C(=S)c1ccc(-c2c3ccc(=[N+](C)C)cc-3[se]c3cc4c(cc23)C(C)(C)CCN4C)s1.[Cl-] [16b, 9-(5-(Diethylcarbamothioyl)thiophen-2-yl) Selenorhodamine]
[1]
  Absorption maximum λmax: 608 nm
  Molar extinction coefficient ε: 9.78 × 10^4 M^–1 cm^–1
[2]
  Fluorescence emission maximum λFL: 635 nm
  Quantum yield for fluorescence ΦFL: 0.008 ± 0.001
[3]
  Quantum yield for the generation of singlet oxygen Φ(1O2): 0.54 ± 0.03
[7]; [14]
  Fluence after which half of the dye chromophore is lost: ~230 J cm^–2
[4]
  Increase in uptake in the presence of VER: 1.3- to 2 fold and 2 fold
[5]
  LD50/EC50 (laser, 1.0 J cm^–2): > 55
[6]
  Synergy with Dox upon irradiation (in words): synergistic effects
  Surviving fraction of the combination vs single treatments (in words): statistically significant decrease
  Surviving fraction: ≤ 0.20
  Phototoxicity (in words) in the absence of Dox: some phototoxicity
  Dox-only concentration giving the same surviving fraction as the combination: 0.5 µM

## CN1CCC(C)(C)c2cc3c(-c4ccc(C(=O)N5CCCCC5)s4)c4ccc(=[N+](C)C)cc-4[se]c3cc21.[Cl-] [17b, 9-(5-(Piperidylcarbamoyl)thiophen-2-yl) Selenorhodamine]
[1]
  Absorption maximum λmax: 609 nm
  Molar extinction coefficient ε: 8.73 × 10^4 M^–1 cm^–1
[2]
  Fluorescence emission maximum λFL: 634 nm
  Quantum yield for fluorescence ΦFL: 0.009 ± 0.001
[3]
  Quantum yield for the generation of singlet oxygen Φ(1O2): 0.48 ± 0.03
[4]
  Uptake relative to the corresponding thioamide derivative: 40–50%
[5]
  Phototoxicity (in words): little if any phototoxicity
  LD50/EC50 (laser, 1.0 J cm^–2): 26
[5]; Mus musculus, 48 h, read-out: EC50 (λmax ± 2 nm), 0.5 J cm^–2
  EC50: > 500 nM
[8]
  Papp A→B at 1 h, 5 μM: 0.09 ± 0.03 ×10⁻⁶ cm/s
  Papp B→A at 1 h, 5 μM: 16.4 ± 0.4 ×10⁻⁶ cm/s
  efflux ratio at 1 h, 5 μM: 182
[9]
  Papp A→B at 1 h, 5 μM: 0.1 ± 0.01 ×10⁻⁶ cm/s
  Papp B→A at 1 h, 5 μM: 1.11 ± 0.02 ×10⁻⁶ cm/s
  Papp at 1 h, 5 μM: ~0.6 ×10⁻⁶ cm/s
[6]
  Synergy with Dox upon irradiation (in words): No synergy; also recorded: do not show significant synergistic effects
  Phototoxicity (in words) in the absence of Dox: no significant phototoxicity

## CN1CCC(C)(C)c2cc3c(-c4ccc(C(=S)N5CCCCC5)s4)c4ccc(=[N+](C)C)cc-4[se]c3cc21.[Cl-] [18b, 9-(5-(Piperidylcarbamothioyl)thiophen-2-yl) Selenorhodamine]
[1]
  Absorption maximum λmax: 608 nm
  Molar extinction coefficient ε: 8.11 × 10^4 M^–1 cm^–1
[2]
  Fluorescence emission maximum λFL: 634 nm
  Quantum yield for fluorescence ΦFL: 0.008 ± 0.001
[3]
  Quantum yield for the generation of singlet oxygen Φ(1O2): 0.44 ± 0.03
[7]; [14]
  Fluence after which half of the dye chromophore is lost: ~230 J cm^–2
[7]; 500–800 nm light at 50 mW cm^–2, 10% CH3OH in pH 7.4 buffer
  Fluence after which half of the dye chromophore is lost: ~850 J cm^–2
[4]
  Increase in uptake in the presence of VER: 1.3- to 2 fold and 2 fold
[5]
  LD50/EC50 (laser, 1.0 J cm^–2): > 55
[8]
  Papp A→B at 1 h, 5 μM: 0.19 ± 0.05 ×10⁻⁶ cm/s
  Papp B→A at 1 h, 5 μM: 2.9 ± 0.3 ×10⁻⁶ cm/s
  efflux ratio at 1 h, 5 μM: 15
[9]
  Papp A→B at 1 h, 5 μM: 0.17 ± 0.02 ×10⁻⁶ cm/s
  Papp B→A at 1 h, 5 μM: 0.18 ± 0.01 ×10⁻⁶ cm/s
  Papp at 1 h, 5 μM: ~0.2 ×10⁻⁶ cm/s
[6]
  Synergy with Dox upon irradiation (in words): synergistic effects
  Surviving fraction of the combination vs single treatments (in words): statistically significant decrease
  Surviving fraction: ≤ 0.20
  Phototoxicity (in words) in the absence of Dox: some phototoxicity
  Dox-only concentration giving the same surviving fraction as the combination: 0.3 µM

## C[n+]1c(C=CC=C2N(Cc3ccc(CCl)cc3)c3cc(Cl)c(Cl)cc3N2Cc2ccc(CCl)cc2)oc2ccccc21.[Cl-] [MTG, 2-[3-[5,6-dichloro-1,3-bis[[4-(chloromethyl)phenyl]methyl]-1,3-dihydro-2H-benzimidazol-2-ylidene]-1-propenyl]-3-methylbenzoxazolium chloride]
[10]
  Mean bright detail similarity score with MTR: 2.0 ± 0.8

## CC/N=c1\cc2oc3cc(NCC)c(C)cc3c(-c3ccccc3C(=O)OCC)c-2cc1C [compound 3, rhodamine 6G]
[11]
  Quantum yield for fluorescence ΦFL (standard): 0.93

## O[C@@H](COc1cccc2ncccc12)CN1CCN([C@@H]2c3ccccc3[C@@H]3[C@H](c4ccccc42)C3(Cl)Cl)CC1 [compound 24]
[12]
  P-gp inhibition (in words): completely inhibits P-gp

## tetramethylrosamine [1 (E = O)]
[13]
  Transport rate relative to rhodamine 123 (2) or rhodamine 6G (3): 5- to 10 fold

Source: article PMC4207532 (Journal of Medicinal Chemistry, 2014)
